Screening results: PubChem, Columbia University Molecular Screening Center
This is one part of a sample in which hits are shown more often than they occur.
INS promoter act: TRM-6 insulin promoter activation | activation, % at 2 µM | 130,000 compounds, 0.81% hits | TRM-6 cells, insulin promoter eGFP reporter, imaging; plate-scaled: unstimulated 0, stimulated control 100 | AID 1296;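 active = activation at 2 µM above a set limit, confirmed on inspection of the cell images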;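 also: share of cells whose green reporter signal exceeds an intensity cutoff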
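System – human fetal islet-derived TRM-6 cells with tamoxifen-inducible insulin promoter–eGFP reporter · Amount – 1,000 cells per well · Schedule – overnight tamoxifen, then two-day compound incubation at 37 °C · Detection – high-content imaging of fixed cells with Hoechst nuclear stain · Read-out – percent cells above green-intensity threshold, converted to percent activation versus plate controls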
Starred values were filed as active, the others as inactive.

SMILES	INS promoter act
Cc1ccc(-c2csc3ncnc(N4CCN(C(=O)c5ccccc5)CC4)c23)cc1	0
CCOc1ccc(OCCN2C(=O)NC(Cc3c[nH]c4ccccc34)C2=O)cc1 (stereo not given)	533*
Cc1ccc(-n2c(Cn3cnc4ccccc43)nnc2SCC(=O)O)cc1	8
CCOC(=O)C1=C(C)NC(=O)NC1c1cc(C)sc1C (stereo not given)	-5
Cc1cc(=O)oc(C)c1C(=O)NCc1ccco1	-9
Cc1ncc([N+](=O)[O-])n1CCOC(=O)Nc1ccc(Cl)c(Cl)c1	0
CC(=O)Nc1ccnc(-c2cccnc2)n1	187*
CCCCOc1ccc(C2C3CN(C(=O)OCC)CC=C3C(C#N)=C(N)C2(C#N)C#N)cc1OC (stereo not given)	5
O=C(NCCCN1CCCC1=O)c1ccc2c(=O)n(-c3ccccc3F)c(=S)[nH]c2c1	-7
COC(=O)C1=C(C)NC(=S)NC1c1ccc(-c2ccccc2C(=O)OC)o1 (stereo not given)	429*
O=C(COC(=O)c1cccnc1Cl)c1ccc(F)cc1	426*
O=C(NNS(=O)(=O)c1ccc2ccccc2c1)c1cccnc1	-8
COc1ccc(C(=O)NC(=S)Nc2ccccc2N2CCOCC2)cc1Br	-2
COCc1cc(C)nc(Nc2ccccc2C)c1C#N	408*
Cc1cccc(NC(=O)CCSc2nnc(Cc3ccccc3)o2)c1	9
COc1ccc(C(=O)N2CCc3ccccc32)cc1	-6
CCCOc1ccc(C2C(C(=O)/C=C/c3ccco3)=C(O)C(=O)N2CCN2CCOCC2)cc1OC (stereo not given)	8
COc1cc(/C=N/Nc2nc3ccccc3o2)cc(OC)c1O	114
CCOC(=O)c1sc(C)c(C(=O)NCC(C)(C)CN(C)C)c1N	-3
Cc1cc(C)nc(SCC(=O)N/N=C/c2cccn2-c2ccc(O)cc2)n1	106*
CCOC(=O)CSc1ncnc2c1cnn2-c1ccccc1	121*
CCCn1c(SCC(=O)c2cc(C)ccc2C)n[nH]c1=O	100*
O=C(CSc1ccc(-c2ccccn2)nn1)NCc1ccccc1	-8
CCCCOC(=O)CSc1n[nH]c(=O)[nH]c1=O	-79
Cc1ccc2c(c1)C(O)(CC(=O)/C=C/C=C/c1ccccc1)C(=O)N2 (stereo not given)	7
SMILES	INS promoter act
CCOC(=O)C1=C(C)N(C)C(=S)NC1c1cc(OC)ccc1OC (stereo not given)	8
Cc1cc(NC(=O)c2ccc3c(c2)C(=O)N(C)C3=O)no1	-7
Cc1ccc(CC2SC(=O)NC2=O)cc1Cl (stereo not given)	9
CNC(=O)COC(=O)c1cc(-c2ccccc2)nn1-c1ccccc1	0
CCOC(=O)c1sc(NC(=O)COC(=O)CNC(=O)C2CCCCC2)c(C(=O)OCC)c1C	-4
Cc1cc(C)c[n+](-c2[nH]c(=O)sc2/C=N/NC([S-])=Nc2ccccc2)c1	103
O=C(CSCc1ccc(F)cc1)NCc1ccco1	4
Cc1ccc(NC(=O)Cc2nnc(SCC(=O)c3ccc(Br)cc3)n2C)cc1Cl	8
COc1cccc(-n2c(SCC(N)=O)nnc2-c2ccncc2)c1	-91
O=C(Nc1cccnc1)c1cn(-c2ccccc2)nc1-c1cccs1	-8
CCOc1ccc(NC(=S)N2CCC(C(N)=O)CC2)cc1	-7
CCNc1nnc(-c2ccc(C)cc2)o1	0
Cc1cc(C)c(C)c(Oc2ncnc(N)c2[N+](=O)[O-])c1	-3
Nc1ncnc2c1C1(CCCCC1)Cc1ccccc1-2	-7
O=c1c([N+](=O)[O-])cccn1Cc1cccc(Cl)c1	0
CCn1c(SCC(=O)Nc2ccc(S(=O)(=O)Nc3ccccn3)cc2)nnc1-c1ccncc1	569*
CCOc1ccccc1Nc1nnc(SC(C)C(=O)Nc2nc(-c3ccccc3)cs2)s1 (stereo not given)	-7
Cc1ccccc1N1CCN(C(=O)CN2C(=O)c3ccccc3C2=O)CC1	0
CCn1nc(C(=O)Nc2nc3ccccc3[nH]2)c2ccccc2c1=O	108
O=C1NN(c2ccccc2)C(=O)/C1=C/c1ccc(Sc2cccc3ccccc23)o1	-7
Nc1c(C(=O)Nc2ccccc2)sc2nc(-c3ccco3)ccc12	-80
Cc1cc(C(=O)CSc2nnnn2C)c(C)n1CCc1ccc(F)cc1	126*
COc1cccc2c1N1C(=O)c3c(C(=O)O)cccc3C1CC2(C)C (stereo not given)	0
COc1cc2c(cc1NC(=O)Nc1ccccc1)oc1ccccc12	-7
C[C@@H](O)C1NC(=O)[C@H](CCCCN)NC(=O)c2cc([N+](=O)[O-])cc(I)c2OCC[C@@H](C(N)=O)NC1=O (stereo not given in full)	9
SMILES	INS promoter act
O=C(COC(=O)c1ccccn1)NC1CCCCC1	-3
CC1CCCCN1C(=O)c1ccc(COc2ccc([N+](=O)[O-])cc2)o1 (stereo not given)	380*
O=C(CNS(=O)(=O)c1ccc(Br)cc1)N1CCN(c2ccc(F)cc2)CC1	354
O=C1/C(=C/c2ccco2)CCC1C1CCCC1 (stereo not given)	-7
O=Cc1cn(-c2ccc(F)cc2)c2ccccc12	3
CCO/N=C(\C)c1c(O)c2ccccc2n(C)c1=O	4
N/C(=N\OS(=O)(=O)c1ccc(Br)cc1)c1ccncc1	3
COc1ccc(C(=O)NC2(C(F)(F)F)C(=O)Nc3c2c(=O)[nH]c(=O)n3CCc2ccc(OC)c(OC)c2)cc1 (stereo not given)	-8
CCN(C(=O)Cc1ccc(Br)cc1)C1CCCCC1	5
CCC(=O)N(Cc1cc2cc(OC)ccc2[nH]c1=O)c1ccc(C)cc1C	236*
Clc1ccc2c(c1)C(N1CCNCC1)Cc1ccccc1S2 (stereo not given)	507*
O=C(Nc1ccc2c(c1)OCO2)c1ccc(CN2CCOCC2)cc1	8
CC(=O)NC(C)C(=O)OCC(=O)c1ccc(-c2ccccc2)cc1 (stereo not given)	0
COc1ccc(NC(=O)C(C)N2C(=O)c3ccccc3C2=O)cc1S(=O)(=O)N1CCOCC1 (stereo not given)	0
CC1=C(C(=O)OCc2ccccc2)C(c2cccnc2)n2nnnc2N1 (stereo not given)	-3
O=C(CSc1nnc(CCCN2C(=O)c3cccc4cccc(c34)C2=O)n1-c1ccccc1)NCCCN1CCOCC1	144
COc1ccc(C(C)NC(=O)c2ccccc2)cc1 (stereo not given)	3
Cc1cc(C)c2nc(SCC(=O)Nc3ccccc3N3CCOCC3)c(C#N)cc2c1	329
COc1ccc(/C(O)=C2/C(=O)C(=O)N(CCN(C)C)C2c2cccnc2)cc1OC (stereo not given)	7
C=CCn1c(SCC(=O)c2ccc(OC)cc2)nnc1-c1cc2cccc(OC)c2o1	-5
CCOC(=O)/C(C#N)=C\C1=C(N2CCCC2)CC(C)(C)OC1	-3
O=C(N/C(=C/c1cccnc1)C(=O)N1CCOCC1)c1ccccc1Br	3
Cc1ccc(CN2CCN(/N=C/c3ccc(C)s3)CC2)c(C)c1	3
C/C(=N\NC(=O)c1nn(C)c(C)c1Br)c1cccc(NC(=O)c2ccoc2C)c1	8
CC1(C)C(=O)N(OCc2ccccc2)C(C)(C)C(=O)N1OCc1ccccc1	-4
SMILES	INS promoter act
CC(C)CN1C(=O)/C(=C/c2cccs2)NC1=S	431*
O=C(CN1CCCCC1)NC(=O)NCc1ccccc1	3
CC1CCC(C(C)C)C(OC(=O)CSc2nnc(N)s2)C1 (stereo not given)	6
N#Cc1c(C(F)(F)F)cc(-c2ccccc2)nc1SCc1nc(N)nc(N2CCOCC2)n1	251*
CCN(CC)CCN(CC(=O)N(C1CCCCC1)C1CCCCC1)C(=O)c1ccco1	7
O=C(Nc1ccccc1C(=O)N1CCCC1)C1COc2ccccc2O1 (stereo not given)	-8
O=C(COC(=O)CNC(=O)c1ccccc1F)Nc1cccc(S(=O)(=O)N2CCCCCC2)c1	114
COc1ccc2c(C(=O)CN3CCN(c4ccccc4)CC3)c[nH]c2c1	94*
